Experimental data taken from the EternaBench riboswitch data.

System: MS2 coat protein
Test: apparent Kd, MS2 coat protein; higher = weaker binding; RNA-MaP array; FMN 200 µM where present
How it was run: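 SNAP-549-labelled MS2 coat protein, doubled from 0.7 or 1.5 nM to 3 µM, was titrated over designs transcribed by stalled E. coli RNA polymerase on Illumina sequencing-chip clusters. Titrations were run without and then with constant ligand in 100 mM Tris-HCl pH 7.5, 80 mM KCl, 4 mM MgCl2, BSA, DTT, yeast tRNA and Tween-20. The apparent Kd is the median of filtered per-cluster fits to green signal normalised to red-channel RNA signal and control-cluster median Fmax.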

[1] = designed as: OFF switch for flavin mononucleotide, no ligand
[2] = ligand present: flavin mononucleotide, designed as: OFF switch for flavin mononucleotide
[3] = designed as: ON switch for flavin mononucleotide, no ligand
[4] = ligand present: flavin mononucleotide, designed as: ON switch for flavin mononucleotide

Sequence	apparent Kd [1]	apparent Kd [2]	apparent Kd [3]	apparent Kd [4]
GUCAGCUCGUGAGGAUAUACAACACUGCUUCGGCAGUGUAUUAAAAUCACAUGAGGAUCACCCAUGUAGAAGGCACGAGCUGAU	5.04 nM	7.7 nM	–	–
AGUGUCGGCACAGGAUAUGAGAUGCCGGCAGACAUGAGGAUCACCCAUGUAAGCGACCCAGGCAGUCAGAAGGGUGAUCGACAA	–	–	156 nM	44.4 nM
AUUUAACAUGAGGAUCACCCAUGUGAGGAUAUGUCCAUUUUAAACAAAUAGGAUAUGGACAGAAGGCACACCGG	162 nM	366 nM	–	–
UUGGACGUCGUAGGAUAUGUAGGAUAUUCCUACAUGAGGAUCACCCAUGUUGACAUGGAAGAAGGACAGAAGGAGGAUGUCCAU	–	–	303 nM	7.18 nM
CGUCGCUGUCGAGAGGAUAUGCGGUGGUGGACAUGAGGAUCACCCAUGUUAGCGAUAGCAUCACGGUAGAAGGCUCUUACGACUG	–	–	21.4 nM	20.6 nM
AAUAGACAUGAGGAUCACCCAUGUGUAUAUGGGAGAGGAUAUACGGGACACAAGGGCGGAGUAGAAGGCUCGAGAC	–	–	149 nM	146 nM
GUGCAACAUGAGGAUCACCCAUGUCAGGAUAUGCGAAUUUCAUCAAAAGAUGAAAUUUGCAGAAGGGACUGCAC	19 nM	22.8 nM	–	–
CAGCUACCCAGUAUGGGUUUUUGUACAGAAGGCCAGGUACAUGAGGAUCACCCAUGUAAAGAUAUGGAGGAUAUGUUAGUGUAU	–	–	29.1 nM	8.08 nM
GUAAAUCAUGUAGGAUAUGCAUGGCGAAGCUACGCAGAAGGACAUGAGGAUCACCCAUGUUAUAGCUACCAAGUUAGGUGGCAA	110 nM	260 nM	–	–
AUAUAUAUAUCAGGAUAUGGACAGGCCUGUUCGUAUUGAGACAGUAACAUGAGGAUCACCCAUGUCCAGAAGGGAUAUAUAUAU	93.2 nM	55.1 nM	–	–
UUUUUUAUGUAAGGAUAUCGAUUAUAUACACAUCCUACAUGAGGAUCACCCAUGUUUUAAUUUAUCGAGAAGGUACAUUGUCUG	–	–	34.1 nM	36.5 nM
CUCUUGUCAGGAUAUUAUGGACGAUAGCAGGGCUACGUCAGUGAGAAGGGACAUGAGGAUCACCCAUGUAAAAU	83.6 nM	55.2 nM	–	–
AUCAGCUCGUCAGGAUAUACGUCACUGCGUCAGCAGUGUGGUAAGAUCACAUGAGGAUCACCCAUGUAGAAGGGACGAGCUGUU	13.2 nM	269 nM	–	–
GGGUACAUCGGAGGAUAUCAUGUACAUACAUGAGGAUCACCCAUGUCGAUGGAGACAUCGGAGAUUGAGAAGGCCGAUGUACCG	–	–	230 nM	9.27 nM
UUAGGAUCAGGAUAUGAUGUUUUAAACAUGAGGAUCACCCAUGUAGAUCCUGAUUCAACAUCAGAAGGGAUAAUUU	–	21.5 nM	–	–
GGAGCUCCUGACAUGAGGAUCACCCAUGUUCACUUAUUAACUCAGGAUAUCGUCUCGAAACGAGACGAGAAGGGAGAUGCUCCU	–	–	8.36 nM	6.76 nM
UGUUGUAUUACAGGAUAUCUAUGAUUUUUGUUUAGAGAAGGGUAUUCACAUGAGGAUCACCCAUGUAUAUACGAGGAAGUUGUG	–	–	60.3 nM	74.7 nM
GUCAUCAAUGAAGGAUAUCUAUGUCCAACAUGAGGAUCACCCAUGUUGAGGAUUACCUAUGUGUAGGAGAAGGUCAAUAUAACU	–	–	8.01 nM	6.91 nM
CACGGCGCAUGAGGAUAUCAGGGCGACCUUUCGACAUGAGGAUCACCCAUGUAAUCUACUCGGCGUGAGAAGGCAUGACAGCCA	–	–	286 nM	136 nM
GGCCCGCGCGUGAGGAUAUGCUGAUCCCAGGAUUAGCAGAAGGCACAUGAGGAUCACCCAUGUCCAACUUGUCU	32.6 nM	57 nM	–	–
UUUUGGUCAGGAUAUUGUUAGUUUAGUUGUUUGUAUUAGUUCGAGAAGGGACAUGAGGAUCACCCAUGUGGUUU	71.8 nM	58.9 nM	–	–

Sequence	apparent Kd [1]	apparent Kd [2]	apparent Kd [3]	apparent Kd [4]
UUUUAGUAAGGAUAUGCGUAGAUCUACGAAAGUAGAUCUACGCAGAAGGUACAUGAGGAUCACCCAUGUAGAUU	21.5 nM	26.7 nM	–	–
GUAGCUUAUGAGAAGGCGAUCAUGAAACAUGAUCGAGGAUAUCAUGUAAACAUGAGGAUCACCCAUGUAUGGGUAUUAUGCUAC	–	–	313 nM	42.9 nM
GCUGACGAUGUAGGAUAUCAGUAUAAUAAAUACUGAGAAGGACAUGAGGAUCACCCAUGUACUCAACGUCAGCAGAGGAAACUC	17.8 nM	22.5 nM	–	–
ACAAAUGGAGGAUAUACAUGAGGAUCACCCAUGUUUAUCCUACAUAUGUGAUACUCAUGUAGAAGGCCAUUUGA	13.1 nM	12.6 nM	–	–
CAUUAUGUUGAGGAUAUGCACCGGCUCACUGACGCAGAAGGCGACACAUGAGGAUCACCCAUGUCAGUUCGCGA	15.5 nM	15.8 nM	–	–
GGGUCAACAUGAGGAUCACCCAUGUAGGAUAUCGCUAUUGUAAUCAUGAAACAUGAUUACAAUAGCGAGAAGGACAUAUGCUUU	12.3 nM	25.4 nM	–	–
AUUUUCCUGGCAGGAUAUCUUACACAUGAGGAUCACCCAUGUACAAAAGUGGGAGAAGGGUCGUGGAGGUGUAUAGUCGAAUAG	–	–	79.2 nM	36.1 nM
GACAUGAGGAUCACCCAUGUCCCUCCAGAAGGCUGGCGCGCGAAACCGAUCUCGGUUCCGGGCACAGAGGAUAUGGGCGGUUGG	–	–	198 nM	26.1 nM
UUGUUGUAUGUAGGAUAUGCAUAUUAUUAUUAUGCAGAAGGACAUGAGGAUCACCCAUGUGUAUUAUUAUUAUAUAUUAUAUAU	25.5 nM	44.1 nM	–	–
AUCAACCAGGCAGGAUAUCAAUGUGGCCUCAUCGUACACCCUCGCAACAUGAGGAUCACCCAUGUUGAGAAGGGCCAAUUAAGA	10.1 nM	6.02 nM	–	–
GCAAAGCCUGACAUGAGGAUCACCCAUGUUAGAUUGUUAUGUCAGGAUAUUGUCUAGAAACUAGACAAGAAGGGAUGCUUUGCC	–	–	734 nM	51.3 nM
AGUUAAUAUCGAGGAUAUCCUCAUCUACAUGAGGAUCACCCAUGUAAGCAUGGAGAAGGCGAUAUUAACAGCAUGUUACAUGCA	–	–	112 nM	10.5 nM
ACAGCGGCAGGAUAUGCAUGCUCCGACUUAUGCCGACAAAGACAUGAGGAUCACCCAUGUAGAAGGGCCAGCGG	23.1 nM	22.8 nM	–	–
GAGAAGUCAGGAUAUGCAUGGCGGGACUUGCGUCGUGGCGUGCAGAAGGGACAUGAGGAUCACCCAUGUAAAGA	53 nM	49 nM	–	–
UGAGCCUCGUGAGGAUAUACAUGAGGAUCACCCAUGUAAAUGAAAGAUACGUCGAAACGACGAAUGUAGAAGGCACGAGGCUCA	18.4 nM	61.3 nM	–	–
UGAAAUCAUGUAGGAUAUGCAUGGCGAAGCUACGCAGAAGGACAUGAGGAUCACCCAUGUUAUAGCGUCCGAUAAAGGAUGCAA	135 nM	139 nM	–	–
GUAGCAUUCUGAGGAUAUUCAUACCGGAAACGGACAUGAGGAUCACCCAUGUGGCGAAAGCCUUGGAAGAAGGCAGUAUGCUAC	–	–	4.27 nM	3.56 nM
AAUAAUUAGUAAGGAUAUACUAGCGAUUAGCUUGUAGAAGGUACAGUCUUAUGUAUAACAAAUUAACAUGAGGAUCACCCAUGU	–	–	10.2 nM	7.39 nM
GCCCAAUCCACUUCGGGCCCAGACAGAAGGGCACACGGUCUAAGUCACAUGAGGAUCACCCAUGUGCAGGAUAUGUCUCGACUC	9.88 nM	50.3 nM	–	–
AAUUAGGUCACAGGAUAUACAACUUCCAUUGCUGUAGAAGGGUGUCACAUACUUAGCUGACAUGAGGAUCACCCAUGUAUCCAC	–	–	243 nM	95.2 nM
CCCAACGUAACGCCACGUUGAGAGCAGGAUAUUCCGCCGUGAUCUACAUGAGGAUCACCCAUGUGGAAGAAGGGCUACACAAAA	16.3 nM	146 nM	–	–
